Results published in ChEMBL document CHEMBL1770100, “Design and synthesis of N-phenylacetyl (sulfonyl) 4,5-dihydropyrazole derivatives as potential antitumor agents” (Bioorg Med Chem Lett, 2011).

What was measured:
SGC-7901 = test: Cytotoxicity against human SGC7901 after 48 hrs by MTT assay; type: functional, cell-based; conditions: SGC-7901, 48 h
Outline: (§1)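 Log-phase cells in RPMI 1640 with 10% FBS, diluted to 3 × 10⁴ cells/mL and seeded in 96-well plates. After 24 h at 37 °C, 5% CO₂, samples at pre-set concentrations were added to six wells, with 5-fluorouracil as positive reference. Exposure was 48 h. MTT at 2.5 mg/mL in PBS was added for 4 h, formazan dissolved in DMSO, A570 read. IC50 = concentration giving 50% survival. Three experiments in triplicate, mean ± SD.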

PC-3 = test: Cytotoxicity against human PC3 after 48 hrs by MTT assay; type: functional, cell-based; conditions: PC-3, 48 h; outline: as §1
HepG2 = test: Cytotoxicity against human HepG2 after 48 hrs by MTT assay; type: functional, cell-based; conditions: HepG2, 48 h; outline: as §1
[1] = target: Telomerase reverse transcriptase (Homo sapiens, UniProt O14746); test: Inhibition of telomerase activity expressed in human SGC7901 cells by SYBER green dye based TRAP; type: cell-based, SGC-7901
Outline: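 Modified TRAP assay using total cell lysate of SGC-7901 as the telomerase source. Lysate protein was measured by Bio-Rad assay against BSA standards. Extension products were resolved on 10% polyacrylamide gels and stained with SYBR Green. Reported as IC50.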

[2] = Selectivity index, ratio of IC50 for Thermus aquaticus taq polymerase to IC50 for telomerase
[3] = target: DNA polymerase I, thermostable (Thermus aquaticus, UniProt P19821); test: Inhibition of Thermus aquaticus taq polymerase
Chain of DNA polymerase I, thermostable (P19821 whole entry): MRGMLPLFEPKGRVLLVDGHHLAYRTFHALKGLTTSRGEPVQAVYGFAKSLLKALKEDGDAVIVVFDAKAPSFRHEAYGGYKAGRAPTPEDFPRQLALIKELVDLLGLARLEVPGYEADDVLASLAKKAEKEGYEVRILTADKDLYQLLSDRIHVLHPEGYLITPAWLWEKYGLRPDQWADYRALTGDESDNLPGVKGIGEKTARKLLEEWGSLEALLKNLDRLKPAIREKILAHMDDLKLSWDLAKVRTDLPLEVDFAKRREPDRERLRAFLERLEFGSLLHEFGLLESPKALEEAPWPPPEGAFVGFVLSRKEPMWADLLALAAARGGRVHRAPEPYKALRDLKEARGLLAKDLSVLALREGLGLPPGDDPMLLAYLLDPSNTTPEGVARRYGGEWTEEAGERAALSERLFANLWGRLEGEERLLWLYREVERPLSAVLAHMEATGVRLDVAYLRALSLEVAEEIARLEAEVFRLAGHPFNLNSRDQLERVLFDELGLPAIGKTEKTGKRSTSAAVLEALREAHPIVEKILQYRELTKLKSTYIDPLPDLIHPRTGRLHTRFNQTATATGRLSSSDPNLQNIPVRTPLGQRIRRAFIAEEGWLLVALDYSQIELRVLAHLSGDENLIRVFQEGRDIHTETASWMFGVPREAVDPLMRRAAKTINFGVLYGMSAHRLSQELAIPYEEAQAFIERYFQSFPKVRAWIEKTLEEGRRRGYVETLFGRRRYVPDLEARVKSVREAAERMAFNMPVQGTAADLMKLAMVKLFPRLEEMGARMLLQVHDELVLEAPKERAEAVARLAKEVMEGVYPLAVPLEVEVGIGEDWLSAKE

Chain of Telomerase reverse transcriptase (O14746 whole entry): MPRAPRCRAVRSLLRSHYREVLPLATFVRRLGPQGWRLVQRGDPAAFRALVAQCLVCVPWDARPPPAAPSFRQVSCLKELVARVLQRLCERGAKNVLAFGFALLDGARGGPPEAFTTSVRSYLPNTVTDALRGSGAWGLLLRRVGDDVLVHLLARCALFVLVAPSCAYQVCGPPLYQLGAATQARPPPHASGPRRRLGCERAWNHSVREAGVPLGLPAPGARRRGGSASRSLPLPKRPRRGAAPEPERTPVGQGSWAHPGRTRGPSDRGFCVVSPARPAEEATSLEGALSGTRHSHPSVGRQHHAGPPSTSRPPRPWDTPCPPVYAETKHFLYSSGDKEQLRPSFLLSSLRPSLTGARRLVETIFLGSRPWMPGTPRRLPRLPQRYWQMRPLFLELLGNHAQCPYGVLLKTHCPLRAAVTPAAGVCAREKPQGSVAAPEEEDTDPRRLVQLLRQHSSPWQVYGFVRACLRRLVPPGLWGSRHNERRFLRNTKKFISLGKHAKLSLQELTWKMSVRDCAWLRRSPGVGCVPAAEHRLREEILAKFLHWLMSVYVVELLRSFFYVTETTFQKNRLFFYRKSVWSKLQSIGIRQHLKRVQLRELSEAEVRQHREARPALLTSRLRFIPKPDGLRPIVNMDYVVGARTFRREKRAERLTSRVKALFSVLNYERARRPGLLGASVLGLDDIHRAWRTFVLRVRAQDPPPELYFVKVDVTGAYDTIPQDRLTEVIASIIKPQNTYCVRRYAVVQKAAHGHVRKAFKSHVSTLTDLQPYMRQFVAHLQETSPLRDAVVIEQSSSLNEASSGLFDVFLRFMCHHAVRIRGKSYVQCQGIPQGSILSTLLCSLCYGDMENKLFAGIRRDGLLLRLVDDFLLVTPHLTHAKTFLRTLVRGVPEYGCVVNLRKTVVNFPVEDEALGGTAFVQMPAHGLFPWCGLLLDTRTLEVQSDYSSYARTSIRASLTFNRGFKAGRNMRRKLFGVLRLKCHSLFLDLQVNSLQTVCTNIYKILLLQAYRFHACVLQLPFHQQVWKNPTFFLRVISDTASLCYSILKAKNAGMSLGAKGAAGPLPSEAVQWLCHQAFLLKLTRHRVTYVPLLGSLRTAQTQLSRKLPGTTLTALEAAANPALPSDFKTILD

SMILES | IC50 (SGC-7901) [µM] | IC50 (PC-3) [µM] | IC50 (HepG2) [µM] | IC50 [1] [µM] | Ratio IC50 [2] | IC50 [3] [µM]
CC1=NN(C(=O)c2ccccc2)C(c2cccc(C)c2O)C1 (stereo not drawn) | 150 | 154 | 177 |  |  | 
O=c1[nH]cc(F)c(=O)[nH]1 [FLUOROURACIL] | 31.5 | 15.7 | 18.9 |  |  | 
CC1=NN(S(=O)(=O)c2ccccc2)C(c2ccccc2O)C1 (stereo not drawn) | 66.4 | 50.6 | 57.2 | 17.3 | 1.8 | 31
CC1=NN(C(=O)CCl)C(c2ccccc2O)C1 (stereo not drawn) | 26.8 | 20.1 | 47.9 | 9.5 | 2.1 | 20.4
CC[n+]1c(-c2ccccc2)c2cc(N)ccc2c2ccc(N)cc21 [HOMIDIUM BROMIDE] |  |  |  | 2.6 |  | 
CC1=NN(C(=O)c2ccccc2)C(c2ccccc2O)C1 (stereo not drawn) | 21.2 | 30.9 | 29.4 | 4 | 2 | 8
CC1=NN(C(=O)c2ccccc2C)C(c2ccccc2O)C1 (stereo not drawn) | 104 | 106 | 95.2 | 24.5 | 2.1 | 50.5
CC1=NN(C(=O)c2ccc(C)cc2)C(c2ccccc2O)C1 (stereo not drawn) | 51.5 | 116 | 78.9 | 31.5 |  | 
CC1=NN(C(=O)Cc2ccc([N+](=O)[O-])cc2)C(c2ccccc2O)C1 (stereo not drawn) | 97.3 | 132 | 107 |  |  | 
CC1=NN(C(=O)c2ccccc2Cl)C(c2ccccc2O)C1 (stereo not drawn) | 103 | 84.2 | 95.5 |  |  | 36
CC1=NN(S(=O)(=O)c2ccc(C)cc2)C(c2ccccc2O)C1 (stereo not drawn) | 73.6 | 85.5 | 66.8 | 16.8 | 1.9 | 30
